GPR7 antagonist = blocks human GPR7 receptor signaling | GPR7-expressing cells, fluorescence antagonist assay | inhibition, % at 4.4 µM | 290,000 tested, 1.1% active; in the data active = inhibition above about 16%, passing the limit was not always enough;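 also: cells stimulated with the agonist NPW; 0% = agonist with vehicle and 100% = vehicle without agonist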
Target sequence (P48145 whole entry, looked up): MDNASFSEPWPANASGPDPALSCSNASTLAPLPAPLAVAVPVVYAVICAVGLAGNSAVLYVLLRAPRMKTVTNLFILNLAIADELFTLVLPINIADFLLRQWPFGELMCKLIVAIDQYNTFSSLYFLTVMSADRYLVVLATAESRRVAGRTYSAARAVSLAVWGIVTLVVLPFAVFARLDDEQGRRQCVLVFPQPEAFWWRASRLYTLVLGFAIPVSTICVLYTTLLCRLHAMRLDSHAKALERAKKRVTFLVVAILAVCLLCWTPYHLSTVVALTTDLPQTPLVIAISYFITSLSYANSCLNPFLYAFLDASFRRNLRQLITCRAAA
TAAR1 antag = human TAAR1 antagonism; inhibition, % at 3 µM; CHO RD-HGA16 TAAR1, Fluo-8 calcium fluorescence, antagonist; 360,000 tested, 1.5% active; AID 624466;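 active = inhibition above a per-plate cutoff, the mean inhibition of test compounds on that plate plus 3 SD, cut at about 49% in these data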;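 also: 0% = DMSO plus EC80 beta-PEA response and 100% = DMSO alone without agonist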
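Test system: CHO RD-HGA16 cells bearing hTAAR1 | Reagent: β-PEA, EC80 | Compound dosing: 3 µM, single point | Schedule: Dye loading 75 min at 37 °C, then 30 min room temperature | Signal: Calcium fluorescence with Fluo-8 | Evaluation: Percent inhibition of PEA-evoked calcium signal, max/basal emission ratio | Control set: DMSO-only wells and EC80 β-PEA-stimulated wells | Repeats: Singlicate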
CHO parental Ca = counter-screen for OX1R antagonists: effect in parental CHO cells; inhibition, % at 5.6 µM; AID 463079; parental CHO-K1, ATP-induced calcium, Fluo-8 fluorescence; 330,000 tested, 0.63% active;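 active = inhibition above that plate's mean sample inhibition plus 3 SD, cut at about 26% in these data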;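 also: 0% = ATP-challenged DMSO wells and 100% = DMSO wells without ATP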
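Measured by: calcium-sensitive Fluo-8 fluorescence / Test system: CHO parental line / Controls: ATP-challenged DMSO wells low, unchallenged DMSO wells high / Measure: % inhibition / Compound: single nominal dose of 5.6 µM per compound / Replicates: single well per compound, no replicates / Reagent: ATP as calcium-mobilizing challenge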
OX1R antag-1 = blocks the human orexin 1 receptor; O43613; CHO/OX1R cells, Fluo-8 calcium fluorescence, orexin A; inhibition, % at 5 µM; 330,000 tested, 0.43% active; AID 434989;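 active = inhibition above its plate's threshold, mean inhibition of all tested compounds on the plate plus 3 SD, cut at about 37% in these data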;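 also: 0% = orexin A challenge wells and 100% = SB-334867-A antagonist wells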
OX1R antag-2 = blocks the human orexin 1 receptor; O43613; OX1R-expressing cells, FRET antagonist read-out; inhibition, % at 6.6 µM; 330,000 tested, 1.8% active; AID 485270; in the data active = inhibition mostly above about 38%, no sharp cut-off; inactive = mostly below about 40%;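 also: 0% = agonist challenge alone and 100% = reference antagonist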
TAAR1 ag = human TAAR1 agonism | Q96RJ0 | CHO RD-HGA16 TAAR1, Fluo-8 calcium fluorescence; vehicle wells 0%, saturating PEA agonist 100% | activation, % at 3 µM | 360,000 tested, 0.99% active | AID 624467;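 active = activation above the mean activation of all test compounds in the run plus 3 SD, cut at about 38% in these data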
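Test system: RD-HGA16 (CHO) cells co-expressing Gα16 and hTAAR1 | Doses: Single dose, 3 µM | Schedule: 17-24 h seeding, 75 min 37 °C dye, 30 min RT | Evaluation: % activation from peak over basal fluorescence ratio, DMSO-to-PEA scaled | Technique: Kinetic Fluo-8 calcium fluorescence | Benchmarks: Low control DMSO, high control PEA (EC100)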
TAAR1 nonsel count = counter-screen for TAAR1 antagonists: nonselective antagonists. shares compounds with TAAR1 antag. counterscreen cell line, calcium fluorescence, antagonist mode. inhibition, % at 3 µM. 2,400 tested, 77% active; in the data active = inhibition above about 22%;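 also: CHO-Ga16 host cells stimulated with ATP at an EC80 level; 0% = agonist EC80 plus vehicle and 100% = vehicle without agonist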
TAAR1 antag conf = confirmation of human TAAR1 antagonists; shares compounds with TAAR1 antag; AID 651785; 2,400 tested, 40% active; inhibition, % at 3 µM; TAAR1-expressing cells, fluorescence antagonist read-out; in the data active = inhibition above about 49%;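 also: CHO-Ga16 host cells challenged with agonist PEA near its EC80; 0% = agonist at EC80 plus vehicle and 100% = vehicle with no agonist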
Ga16 nonsel ag = nonselective Ga16 agonism, counter-screen | shares compounds with TAAR1 antag | Ga16-expressing cells, calcium fluorescence, agonist counterscreen | activation, % at 3 µM | 2,400 tested, 18% active | AID 651953; in the data active = activation above about 12%;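 also: 0% = vehicle wells and 100% = saturating stimulus response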
TAAR1 ag counter = TAAR1 agonism, antagonist counter-screen | AID 651955 | activation, % at 3 µM | shares compounds with TAAR1 antag | 2,400 tested, 2% active | hTAAR1 cell line, fluorescence activation, agonist mode; in the data active = activation above about 37%;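 also: CHO cells stably expressing TAAR1 with calcium dye readout; 0% = DMSO vehicle and 100% = full agonist response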
Active calls of the source: *; x = no result shown; ! = repeats disagree. The list is not random: actives were taken first. Their share in the collection is about 4.5%.

SMILES	GPR7 antagonist	TAAR1 antag	CHO parental Ca	OX1R antag-1	OX1R antag-2	TAAR1 ag	TAAR1 nonsel count	TAAR1 antag conf	Ga16 nonsel ag	TAAR1 ag counter
CCN1C(=O)N[C@H]2C[C@@H](c3ccccc3)[C@@H](C)[C@@H](C(=O)N3CCCC3)C[C@H]21	x	-4	x	x	x	1	x	x	x	x
COc1cccc(-c2nn(-c3ccccc3)cc2C(=O)Nc2nccs2)c1	-6	65*	-13	-15	60	8	20	49*	4	4
CCCCOc1ccc(CNn2c(C)nc3ccccc3c2=O)cc1	-6	59*	-32	-3	5	10	29*	44	2	2
CCOc1ccc(C(=O)CCC(=O)N2CCN(S(=O)(=O)c3cccc(F)c3)CC2)cc1	x	70*	-20	-1	1	-1	6	5	2	4
Cc1nn(C)cc1C(C(=O)NC1CCCCC1)N(C(=O)Cc1cccs1)c1ccc(Cl)cc1 (stereo not drawn)	-12	61*	-14	-20	14	29	30*	53*	13*	23
COc1cc(/C=N\NC(=O)c2ccc(-c3ccccc3)cc2)cc(OC)c1OC(C)=O	-29	61*	x	x	x	8	29*	38	8	3
CCOC(=O)Cc1csc(NC(=O)c2ccc([N+](=O)[O-])cc2[N+](=O)[O-])n1	-20	-18	5	-25	45	7	x	x	x	x
Cc1c(C(=O)NCc2ccco2)sc(=O)n1Cc1ccc(S(C)(=O)=O)cc1	x	8	x	x	x	1	x	x	x	x
O=C1Nc2ccccc2C1(O)c1ccccc1 (stereo not drawn)	-11	18	0	-13	13	8	x	x	x	x
COc1ccc2[nH]c(=O)c(CN(CC3CCCO3)S(=O)(=O)c3ccccc3F)cc2c1 (stereo not drawn)	-12	63*	-24	-29	24	23	26*	43	10	17
CC1(C(=O)NS(=O)(=O)c2cccc(OC(F)F)c2)CCN1C(=O)c1ccco1 (stereo not drawn)	x	1	x	x	x	0	x	x	x	x
C[C@@H]1CN([C@@H](C)CO)C(=O)CCCn2cc(nn2)CO[C@H]1CN(C)C(=O)Nc1ccc(C(F)(F)F)cc1	x	6	x	x	x	4	x	x	x	x
CCOc1ccc(NC(=O)C2CCCN(C)C2)cc1 (stereo not drawn)	5	-18	-14	-6	14	2	x	x	x	x
COc1ccc(/C=C2\CN(Cc3ccccc3)C/C(=C\c3ccc(OC)c(O)c3)C2=O)cc1O	3	71*	-15	-6	24	14	29*	51*	10	12
CC(O)CNc1ccc(-c2nn(C)c(=O)c3ccccc23)cc1[N+](=O)[O-] (stereo not drawn)	-7	2	-12	-25	33	0	x	x	x	x
Cc1ccccc1C(=O)Nc1c(C(=O)N(CCN(C)C)Cc2ccco2)oc2ccccc12	6	11	-27	-24	7	9	x	x	x	x
Cc1ccc(C)c(N2CCN(C(=O)CCc3nc(-c4ccccc4Cl)no3)CC2)c1	x	59*	-23	-15	23	3	26*	35	5	4
COc1ccccc1N(CC(=O)NCCSc1ccccc1)S(C)(=O)=O	1	-3	-12	1	-4	1	x	x	x	x
CC(=NO)C1CCC2C3CCC4CC(=NO)CCC4(C)C3C(C)(O)CC12C (stereo not drawn)	x	77*	x	x	x	15	29*	52*	17*	18
O=c1cc(Nc2ccc3c(c2)OCCO3)[nH]c(=O)n1C1CCCCC1	8	9	-17	-18	12	10	x	x	x	x
O=C(Nc1ccc(Cc2ccncc2)cc1)c1ccc(N2CCOCC2)c([N+](=O)[O-])c1	-7	95*	-4	-19	9	30	33*	52*	14*	16
